{"data": "Measurements gathered from unrelated publications", "AURKA": "Aurora kinase A (AURKA, Homo sapiens, UniProt O14965)", "FLT3": "Receptor-type tyrosine-protein kinase FLT3 (FLT3, Homo sapiens, UniProt P36888)", "DHFR": "Dihydrofolate reductase (DHFR, Homo sapiens, UniProt P00374)", "ROCK1": "Rho-associated protein kinase 1 (ROCK1, Homo sapiens, UniProt Q13464)", "CSNK1D": "Casein kinase I isoform delta (CSNK1D, Homo sapiens, UniProt P48730)", "F2": "Prothrombin (F2, Bos taurus, UniProt P00735)", "FAAH": "Fatty-acid amide hydrolase 1 (FAAH, Homo sapiens, UniProt O00519)", "HTR2C": "5-hydroxytryptamine receptor 2C (HTR2C, Homo sapiens, UniProt P28335)", "Aldo-keto reductase family 1 member B1": "Aldo-keto reductase family 1 member B1 (Bos taurus, UniProt P16116)", "note": "Protocols differ between the studies behind these lines."}
{"Compound": "Cc1cnc(-c2ccc(-c3ccc(NC(=O)Nc4c(F)cc(F)cc4F)cc3F)c3c2C(=O)NC3)[nH]1", "target": "AURKA", "effect on": "enzyme activity", "mode": "inhibitor", "IC50": "0.38 nM"}
{"Compound": "O=C(Nc1ccccc1C=NNS(=O)(=O)c1ccc2ccccc2c1)c1ccc([N+](=O)[O-])cc1", "target": "UDP-N-acetylmuramate--L-alanine ligase (murC, Escherichia coli K-12, UniProt P17952)", "effect on": "enzyme activity", "mode": "inhibitor", "method": "absorbance", "IC50": "27000 nM"}
{"Compound": "Cc1ccc(C(=O)Nc2ccc(Oc3cc4cnn(C)c4cc3-c3cn[nH]c3)c(F)c2)c(=O)n1-c1ccc(F)cc1", "target": "Tyrosine-protein kinase receptor Tie-1 (TIE1, Homo sapiens, UniProt P35590)", "effect on": "enzyme activity in cells", "mode": "inhibitor", "IC50": "> 1000 nM"}
{"Compound": "O=C(Nc1cccnc1)N1CCC(Cc2cccc(Oc3ccc(C(F)(F)F)cn3)c2)CC1", "target": "Monoglyceride lipase (MGLL, Homo sapiens, UniProt Q99685)", "effect on": "enzyme activity", "mode": "inhibitor", "method": "absorbance", "IC50": "> 10000 nM"}
{"Compound": "CCCCNc1ccnc(Nc2cccc(-c3cccnc3)c2)n1", "target": "FLT3", "effect on": "enzyme activity", "mode": "inhibitor", "IC50": "123 nM"}
{"Compound": "Cc1ccc2nc(-c3ccc(Cl)cc3)n(Cc3ccccc3)c2c1", "target": "DHFR", "effect on": "enzyme activity", "mode": "inhibitor", "IC50": "2350 nM"}
{"Compound": "COc1ccc2c(Oc3ccc4c(C(=O)Nc5ccccc5N)cccc4c3)ccnc2c1", "target": "AURKA", "effect on": "enzyme activity", "mode": "inhibitor", "IC50": "> 500 nM"}
{"Compound": "CC(C)(C)n1nc(-c2ccc3nc(OC4CC4)ccc3c2)c(C(N)=O)c1N", "target": "ROCK1", "effect on": "cell-free assay", "IC50": "> 10000 nM"}
{"Compound": "O=C1NCCc2sc(-c3ccncc3)cc21", "target": "CSNK1D", "effect on": "enzyme activity", "mode": "inhibitor", "IC50": "1400 nM"}
{"Compound": "CN1CCN(c2ccc(Nc3ncc4cc(C#N)c(=O)n(C5CCCC5)c4n3)cc2)CC1", "target": "CSNK1D", "effect on": "enzyme activity", "mode": "inhibitor", "IC50": "1770 nM"}
{"Compound": "Cc1nccc2c1c(=O)n(C)c1cc(OC[C@@H](N)CC(C)C)c(C#N)cc21", "target": "BMP-2-inducible protein kinase (BMP2K, Homo sapiens, UniProt Q9NSY1)", "effect on": "enzyme activity", "mode": "inhibitor", "IC50": "45 nM"}
{"Compound": "CC1=C(/C=C/C(C)=C/C=C/C(C)=C/C(=O)O)C(C)(C)CCC1", "target": "F2", "effect on": "enzyme activity", "mode": "inhibitor", "method": "fluorescence", "IC50": "223000 nM"}
{"Compound": "FC(F)(F)C1(Nc2ccnc(Nc3cccc(-c4cccnc4)c3)n2)CC1", "target": "FLT3", "effect on": "enzyme activity", "mode": "inhibitor", "IC50": "< 6 nM"}
{"Compound": "CCCOc1ccc(Nc2cc(C)nc3ccc(Cl)cc23)cc1", "target": "Cell division protein FtsZ (Mycobacterium tuberculosis, UniProt P9WN95)", "effect on": "tubulin polymerisation", "mode": "inhibitor", "IC50": "22700 nM"}
{"Compound": "CSCC[C@H](NC(=O)[C@H](Cc1c[nH]c2ccccc12)NC(=O)CNC(=O)[C@H](Cc1ccc(O)cc1)NC(=O)[C@H](C)NC(=O)[C@@H](CCC(=O)O)NC(=O)CN1CCN(CC(=O)O)CCN(CC(=O)O)CCN(CC(=O)O)CC1)C(=O)N[C@@H](CC(=O)O)C(=O)N[C@@H](Cc1cccc2ccccc12)C(N)=O", "target": "Gastrin/cholecystokinin type B receptor (CCKBR, Homo sapiens, UniProt P32239)", "effect on": "ligand displacement", "method": "radioligand", "IC50": "3.51 nM"}
{"Compound": "CN(C)CC#Cc1ccc2[nH]c3c(c2c1)-c1nc(N)ncc1CCC3", "target": "Serine/threonine-protein kinase ULK3 (ULK3, Homo sapiens, UniProt Q6PHR2)", "effect on": "enzyme activity", "mode": "inhibitor", "method": "radiometric", "IC50": "> 10000 nM"}
{"Compound": "O=C(O)c1ccc2nc(-c3ccc(OCc4ccccc4COc4ccc(-c5nc6ccc(C(=O)O)cc6[nH]5)cc4)cc3)[nH]c2c1", "target": "DHFR", "effect on": "enzyme activity", "mode": "inhibitor", "IC50": "> 250000 nM"}
{"Compound": "O=C(Oc1nsnc1N1CCC(Cc2ccccc2)CC1)N1CCCCC1", "target": "FAAH", "effect on": "enzyme activity", "mode": "inhibitor", "notes": "cell membranes", "IC50": "324 nM"}
{"Compound": "CC(C)Nc1ccnc(Nc2cccc(-c3ccncc3)c2)n1", "target": "FLT3", "effect on": "enzyme activity", "mode": "inhibitor", "IC50": "284 nM"}
{"Compound": "O=[N+]([O-])c1ccc(-c2nc3ccccc3n2Cc2ccccc2)cc1", "target": "DHFR", "effect on": "enzyme activity", "mode": "inhibitor", "IC50": "12300 nM"}
{"Compound": "NNC(c1nnnn1CC(c1ccccc1)c1ccccc1)C1CCCCC1 (stereo not shown)", "target": "Endothiapepsin (EAPA, Cryphonectria parasitica, UniProt P11838)", "effect on": "enzyme activity", "mode": "inhibitor", "method": "fluorescence", "IC50": "96800 nM"}
{"Compound": "CCNc1ccnc(Nc2cccc(-c3cccnc3)c2)n1", "target": "FLT3", "effect on": "enzyme activity", "mode": "inhibitor", "IC50": "47.5 nM"}
{"Compound": "C[C@@H]1Cc2ccccc2N1C(=O)NCCCCN(C)[C@@H]1Cc2cccc3[nH]c(=O)n(c23)C1", "target": "HTR2C", "effect on": "ligand displacement", "method": "radioligand", "IC50": "> 10000 nM"}
{"Compound": "O=C(Oc1nsnc1N1CCCCC1)N1CCc2ccccc2C1", "target": "FAAH", "effect on": "enzyme activity", "mode": "inhibitor", "notes": "cell membranes", "IC50": "562 nM"}
{"Compound": "CNc1ccnc(Nc2cccc(-c3cccnc3)c2)n1", "target": "FLT3", "effect on": "enzyme activity", "mode": "inhibitor", "IC50": "204 nM"}
{"Compound": "CCN(CC)CCCC[C@H](NC(=O)[C@H](CC(C)C)NC(=O)[C@H](C)NC(=O)[C@H](Cc1ccccc1)NC(=O)c1ccc(C(C)(C)C)cc1)C(=O)N[C@@H](CO)C(=O)OC", "target": "Chromodomain Y-like protein 2 (CDYL2, Homo sapiens, UniProt Q8N8U2)", "effect on": "ligand displacement", "method": "TR-FRET", "IC50": "85 nM"}
{"Compound": "CC(C)(C)n1nc(-c2cnc3cc(OC4CC4)ccc3c2)c(C(N)=O)c1N", "target": "ROCK1", "effect on": "cell-free assay", "IC50": "> 10000 nM"}
{"Compound": "O=C(Oc1nsnc1N1CCc2ccccc2C1)N1CCCCC1", "target": "FAAH", "effect on": "enzyme activity", "mode": "inhibitor", "notes": "cell membranes", "IC50": "17 nM"}
{"Compound": "CC(C)Nc1ccnc(Nc2ccccc2-c2ccccc2)n1", "target": "FLT3", "effect on": "enzyme activity", "mode": "inhibitor", "IC50": "> 24000 nM"}
{"Compound": "CC(=N/N=c1\\scc(-c2ccc(Br)cc2)n1-c1ccccc1C)C12CC3CC(CC(C3)C1)C2", "target": "Aldo-keto reductase family 1 member B1", "effect on": "enzyme activity", "mode": "inhibitor", "method": "absorbance", "IC50": "10200 nM"}
{"Compound": "O=C(Nc1ccc(Br)cc1)N1CCC(n2c(=O)[nH]c3c(Br)cccc32)CC1", "target": "Formamidopyrimidine-DNA glycosylase (Escherichia coli, UniProt P05523)", "effect on": "enzyme activity", "mode": "inhibitor", "IC50": "> 100000 nM"}
{"Compound": "CC(=N/N=c1\\scc(-c2ccc(Br)cc2)n1-c1c(C)cccc1C)C12CC3CC(CC(C3)C1)C2", "target": "Aldo-keto reductase family 1 member B1", "effect on": "enzyme activity", "mode": "inhibitor", "method": "absorbance", "IC50": "4210 nM"}
{"Compound": "CC[C@H](C)[C@H](NC(C)=O)C(=O)N[C@@H](CCC(=O)O)C(=O)N[C@H](C(=O)N[C@H](C=O)CC(=O)O)[C@@H](C)O", "target": "Caspase-4 (CASP4, Homo sapiens, UniProt P49662)", "effect on": "enzyme activity", "mode": "inhibitor", "IC50": "784 nM"}
{"Compound": "COc1cccc(-c2cccc(Nc3nccc(NC4CCCCC4)n3)c2)c1", "target": "FLT3", "effect on": "enzyme activity", "mode": "inhibitor", "IC50": "24500 nM"}
{"Compound": "O=[N+]([O-])c1ccc(-c2cs/c(=N/N=C\\c3c[nH]c4ccccc34)n2Cc2ccccc2)cc1", "target": "Aldo-keto reductase family 1 member B1", "effect on": "enzyme activity", "mode": "inhibitor", "method": "absorbance", "IC50": "1520 nM"}
{"Compound": "O=C(O)c1ccnc2c(O)cccc12", "target": "Gamma-butyrobetaine dioxygenase (BBOX1, Homo sapiens, UniProt O75936)", "effect on": "enzyme activity", "mode": "inhibitor", "IC50": "111000 nM"}
{"Compound": "CC(=N/N=c1\\scc(-c2ccc(Br)cc2)n1-c1cccc2ccccc12)C12CC3CC(CC(C3)C1)C2", "target": "Aldo-keto reductase family 1 member B1", "effect on": "enzyme activity", "mode": "inhibitor", "method": "absorbance", "IC50": "12900 nM"}
{"Compound": "CC(C)C[C@H](CC(=O)NO)C(=O)N[C@@H](Cc1ccccc1)C(=O)NCCN1CCOCC1", "target": "Stromelysin-1 (MMP3, Homo sapiens, UniProt P08254)", "effect on": "enzyme activity", "mode": "inhibitor", "method": "fluorescence", "IC50": "225 nM"}
{"Compound": "CN(CCCCNC(=O)c1cc2ccccc2[nH]1)[C@@H]1Cc2cccc3[nH]c(=O)n(c23)C1", "target": "HTR2C", "effect on": "ligand displacement", "method": "radioligand", "IC50": "3080 nM"}
{"Compound": "Cc1ccc(NC(=O)c2ccc(C)c(C(F)(F)F)c2)cc1C#Cc1nn(C2CCC(O)CC2)c2ncnc(N)c12 (stereo not shown)", "target": "Tyrosine-protein kinase receptor TYRO3 (TYRO3, Homo sapiens, UniProt Q06418)", "effect on": "enzyme activity", "mode": "inhibitor", "method": "radiometric", "IC50": "351 nM"}
{"Compound": "CC(=N/N=c1\\scc(-c2ccc(Br)cc2)n1-c1ccccc1)C12CC3CC(CC(C3)C1)C2", "target": "Aldo-keto reductase family 1 member B1", "effect on": "enzyme activity", "mode": "inhibitor", "method": "absorbance", "IC50": "4400 nM"}
{"Compound": "CC1=C(/C=C/C(C)=C/C=C/C(C)=C/C=O)C(C)(C)CCC1", "target": "F2", "effect on": "enzyme activity", "mode": "inhibitor", "method": "fluorescence", "IC50": "74 µg/mL"}
{"Compound": "C/C(=N/N=c1/scc(-c2ccc(Br)cc2)n1-c1ccccc1)c1ccc2c(c1)OCCO2", "target": "Aldo-keto reductase family 1 member B1", "effect on": "enzyme activity", "mode": "inhibitor", "method": "absorbance", "IC50": "5960 nM"}
{"Compound": "c1ccc(-c2cccc(Nc3nccc(NC4CCCCC4)n3)c2)cc1", "target": "FLT3", "effect on": "enzyme activity", "mode": "inhibitor", "IC50": "> 12000 nM"}
{"Compound": "C/C(=N/N=c1/scc(-c2ccc(Cl)cc2)n1-c1ccc(F)cc1)c1ccc2c(c1)OCCO2", "target": "Aldo-keto reductase family 1 member B1", "effect on": "enzyme activity", "mode": "inhibitor", "method": "absorbance", "IC50": "9630 nM"}
{"Compound": "CN(C)c1ccc(Nc2nc(-c3ccncc3)nc3c2CC(N)CC3)cc1 (stereo not shown)", "target": "Prostaglandin G/H synthase 1 (PTGS1, Homo sapiens, UniProt P23219)", "effect on": "enzyme activity", "mode": "inhibitor", "IC50": "~4500 nM"}
